# A selection: hits, their analogues and other compounds. The true share with any hit is near 5.6%.
# MPTP inh: blocks calcium-induced mitochondrial swelling; isolated mouse mitochondria, Ca2+ swelling absorbance, 30 min; inhibition, % at 10 µM; actives 1.4% (n = 360,000); AID 602449;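 active means inhibition of 50% or more, scaled per plate between neutral and stimulator controls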
# NR3A LBD binder: modulators (binders) of human NR3A ligand-binding domain. NR3A LBD differential scanning fluorimetry, Tm shift; 0% = protein alone, 100% = glycine-bound protein. Tm shift relative to glycine control, % at 25 µM. actives 2.5% (n = 340,000);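 active means melting temperature shift of at least 10% of the positive control shift, at one fixed dose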
# CHOP inhibitor: blocks CHOP induction under ER stress | CHO-K1 CHOP-promoter luciferase, tunicamycin-induced, 15-18 h | inhibition, % at 10 µM | actives 3.8% (n = 220,000);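 active means compounds that reduced the stress-induced luciferase reporter signal by more than about 70% of percent inhibition, limit read from the data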
# UPR XBP1 act: activators of adaptive arm of unfolded protein response (XBP1); CHO-XBP1 luciferase reporter, IRE1-XBP1 UPR activation, luminescence; percent of tunicamycin response, DMSO as zero; activation, % at 20 µM; actives 0.33% (n = 330,000);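 active means versus positive control, 20 µM dose yields 30% or more activation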
#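 Material: CHO-XBP1 cells stably carrying IRE1-XBP1-driven luciferase reporter | Medium: F12 with 10% serum | Compound dosing: 20 µM single concentration, DMSO 1% | Incubation: Overnight seeding at 37 °C, 6 h compound treatment at 37 °C | Detection: Steady-Glo luminescence read | Read-out basis: % activation of reporter signal versus tunicamycin and DMSO controls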
# UPR CHOP act: activators of apoptotic arm of unfolded protein response (CHOP) | CHO-CHOP luciferase reporter, UPR activation, luminescence; percent of tunicamycin response over DMSO baseline | activation, % at 10 µM | actives 0.34% (n = 330,000);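 active means at 10 µM dose, activation of 40% or more, normalized to positive control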
#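 System: CHO CHOP reporter cells. Amount: 500 cells per well. Buffer or medium: F12 medium, 10% FBS. Compound dosing: one dose, 10 µM in 0.5% DMSO. Incubation: 6 h compound exposure at 37 °C after overnight seeding. Technique: Steady-Glo luciferase luminescence. Benchmarks: tunicamycin and DMSO controls.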
# aDG glyco up: increases alpha dystroglycan glycosylation. activation, % at 10 µM. actives 0.22% (n = 360,000). Pro5-aDG cells, alpha-DG glycosylation AlphaScreen (IIH6); 0% Pro5, 100% B10-LARGE cell signal. AID 624168;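 active means activation of at least 8% versus controls, or a plate z-score of at least 8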;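 further: Pro5 are CHO cells carrying HIG-tagged alpha-DG that lacks glycosylation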
# XBP1 UPR conf: adaptive UPR (XBP1) activation, confirmed; shares compounds with UPR XBP1 act; CHO-XBP1 IRE1-XBP1 luciferase reporter, luminescence; activation, % at 20 µM; actives 63% (n = 1,000);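 active means reporter signal at least 30% of the positive control's activation in two or more of four replicate wells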
# Rh123 counter: Rhodamine 123 counter-screen of mitochondrial pore hits; shares compounds with MPTP inh; isolated mitochondria, membrane potential, Rhodamine 123 fluorescence; inhibition, % at 10 µM; actives 78% (n = 5,000); AID 624504; in the data active means inhibition above about 22%
# MPTP swell DR: dose response confirmation of mitochondrial permeability transition pore inhibitors; AID 651561; actives 58% (n = 780); IC50, µM; isolated mitochondria swelling, absorbance; shares compounds with MPTP inh; in the data active means IC50 below about 20 µM
# MPTP cs DR: active in counter-screen for permeability transition pore inhibitors | shares compounds with MPTP inh | isolated mitochondria counterscreen, fluorescence read-out | IC50, µM | actives 49% (n = 780) | AID 651564; in the data active means IC50 below about 80 µM
# A number is an active result; 0 = inactive; - = no result given; + = active, no number; ! = repeats disagree.
SMILES,MPTP inh,NR3A LBD binder,CHOP inhibitor,UPR XBP1 act,UPR CHOP act,aDG glyco up,Rh123 counter,others
O=C(O)c1cccc(NC(=O)N2C[C@H]3C[C@@H](C2)c2cccc(=O)n2C3)c1,0,0,-,0,0,0,-,
COc1cccc(CCNCc2ccc(SC)cc2)c1,88,0,0,0,0,0,0,MPTP swell DR=13;MPTP cs DR=0
FC(F)(F)c1cccc(C2NCc3ccccc3-n3cccc32)c1 (stereo not drawn),0,0,-,0,0,0,-,
Oc1c(Cl)cccc1Cc1cc(Cl)cc(Cl)c1O,81,12,-,-,-,0,64,
CC(C)(C)C(=O)N1Cc2cc(N3CCCCC3)ccc2-n2nncc2C1,0,-,-,-,-,0,-,
N=Cc1c(O)n(-c2ccccc2)c(=O)n(-c2ccccc2)c1=O,0,0,0,0,0,0,-,
CNC(=O)Oc1cccc2ccccc12,0,0,0,0,0,0,-,
O=C(Nc1cccc(C(F)(F)F)c1)OC1CN2CCC1CC2 (stereo not drawn),0,0,-,0,0,0,-,
CCCCn1c(O)c(C(CC)=NCc2ccc3c(c2)OCO3)c(=O)[nH]c1=O,68,0,0,0,0,0,27,
COC(=O)C1=C(c2ccc(C(C)=O)cc2)C[C@@H]2CC[C@H]1N2C(=O)N1CCCCC1,0,0,-,0,0,0,-,
CN1C(=O)/C(=C\c2ccc(N3CCCCCC3)cc2)C(=O)NC1=S,71,0,0,0,0,0,0,MPTP swell DR=0;MPTP cs DR=57
CCOc1cc(CNCCc2c[nH]c3ccccc23)cc(Cl)c1OC,95,0,89,0,0,0,0,MPTP swell DR=3.4;MPTP cs DR=18
O=C(Nc1ccc(Cl)cc1)O/N=C(\c1ccccc1)c1ccccn1,87,11,0,0,0,0,101,
N#CC(C#N)=C(C#N)c1ccc(Nc2ccccc2)cc1,118,0,-,0,0,0,61,
COc1cc(CCN)ccc1O,0,0,0,0,0,0,-,
COc1cccc(C2CC3C(=O)C=CC2N3Cc2ccccc2)c1 (stereo not drawn),0,0,0,0,0,0,-,
Cc1cc(O)c2c3c(c(=O)oc2c1)CCC(C)C3 (stereo not drawn),57,0,-,0,0,0,89,
Oc1ccc(C2NCc3ccccc3-n3cccc32)cc1Cl (stereo not drawn),84!,0,0,0,0,0,0,MPTP swell DR=0;MPTP cs DR=0
COC(=O)C1=C(c2ccc(F)cc2OCc2ccccc2)C[C@@H]2CC[C@H]1N2C(=O)NC1Cc2ccccc2C1,0,0,-,0,0,0,-,
COC(=O)C1=C(c2cccc(OCc3ccccc3)c2)C[C@@H]2CC[C@H]1N2C(=O)NCCOc1ccccc1,0,0,-,0,0,0,-,
CSc1ccc(CNC(C)C(O)c2ccccc2)cc1 (stereo not drawn),0,0,0,0,0,0,-,
CNCC[C@H](Oc1cccc2ccccc12)c1cccs1,94,0,0,0,0,0,0,MPTP swell DR=3.9;MPTP cs DR=68
CC(C)c1ccc(C(c2c(O)c3ccccc3oc2=O)c2c(O)c3ccccc3oc2=O)cc1,78,-,-,-,-,0,0,MPTP swell DR=3.9;MPTP cs DR=<2.5
COc1ccc(N2CCN(CCCN)CC2)cc1,70,0,-,0,0,0,0,MPTP swell DR=0;MPTP cs DR=0
O=C(CNC(=O)c1ccc(Cl)cc1)Nc1ccc(Br)cc1C(=O)c1ccccc1,50,0,0,0,0,0,67,
SMILES,MPTP inh,NR3A LBD binder,CHOP inhibitor,UPR XBP1 act,UPR CHOP act,aDG glyco up,Rh123 counter,others
CCc1ccc(N2C(=O)NC(=O)/C(=C\c3cccn3CCOc3ccc(C(C)C)cc3)C2=O)cc1,0,0,87,51,0,0,-,XBP1 UPR conf=41
Oc1c(Br)c(Br)c(Br)c(Br)c1Br,67,32,-,0,0,0,87,
C/C(CC(c1ccccc1)c1c(O)c2ccccc2oc1=O)=N\Nc1ccc([N+](=O)[O-])cc1[N+](=O)[O-] (stereo not drawn),90,0,0,0,0,0,77,
COc1ccc(CCNCc2ccccc2)cc1,0,0,-,0,0,0,-,
OC(c1cccc(Cl)c1)(c1cccc(Cl)c1)C1CN2CCC1CC2 (stereo not drawn),72,0,0,0,0,0,0,
COC(=O)C1=C(c2ccc(Cl)c(C(F)(F)F)c2)C[C@@H]2CC[C@H]1N2C(=O)NCc1ccco1,0,0,-,0,0,0,-,
CCN1/C(=C/C=C/C2=[N+](CC)c3ccccc3C2(C)C)C(C)(C)c2ccccc21,+,-,-,-,-,0,92,
CCCCCSc1cc(OC)c(CCN)cc1OC,97,0,0,0,0,0,0,MPTP swell DR=3.4;MPTP cs DR=77
O=c1[nH]c(=O)n(Cc2ccco2)c(O)c1C=NC1CCN(Cc2ccccc2)CC1,0,0,0,0,0,0,-,
CN1/C(=C\C=C2C(=O)NC(=O)NC2=O)C(C)(C)c2ccccc21,0,0,0,0,0,0,-,
CCCCCCCSc1cc(OC)c(CCN(C)C)cc1OC,103,0,0,0,0,0,0,
C1CN(P2(N3CC3)=NP(N3CC3)(N3CC3)=NP(N3CC3)(N3CC3)=N2)CCO1 (stereo not drawn),0,-,-,-,-,0,-,
O=C(CNC(=O)c1cccc(Cl)c1)Nc1ccc(Br)cc1C(=O)c1ccccc1,0,0,0,0,0,0,-,
CON(C)C(=O)Nc1ccc(Cl)cc1,0,0,0,0,0,0,-,
O=c1oc2ccccc2c(O)c1C(c1ccc([N+](=O)[O-])cc1)c1c(O)c2ccccc2oc1=O,0,0,0,-,-,0,-,
CCOP(=O)(OCC)C1(O)C(=O)Nc2ccc(Br)cc21 (stereo not drawn),0,0,0,0,0,0,-,
CC(C)NCC(O)c1ccc(C2CCCC2)cc1 (stereo not drawn),96,0,0,0,0,0,0,MPTP swell DR=16;MPTP cs DR=0
Cc1[nH]c2c(C(F)(F)F)cccc2c1CCN,73,0,-,0,0,0,0,MPTP swell DR=0;MPTP cs DR=0
Nc1c2c(nc3sc4c(c13)CCCC4)CCCC2,55,0,0,0,0,0,80,
c1ccc(Nc2ccc(Nc3ccccc3)cc2)cc1,0,0,-,0,0,0,-,
COc1ccc(-n2c(-c3ccccc3Br)nc3ccccc3c2=O)cc1,0,0,-,0,0,0,-,
CN1CCN(c2cc(N3CCCCCC3)c(F)cc2[N+](=O)[O-])CC1,52,0,0,0,0,0,0,MPTP swell DR=13;MPTP cs DR=0

# Screening results deposited in PubChem by several laboratories.
